# Most compounds without a hit are left out; they make up all but 2.5% or so of the library.
# TRPC4 inh – blocks the mouse TRPC4 cation channel | Q9QUQ5 | HEK293 TRPC4beta/mu-opioid, DAMGO-evoked Fluo4 calcium flux; active compounds read low | B-score at 10 µM | 300,000 compounds, 0.39% hits;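 active means B-score over 3 SD under the library average, no early fluorescence shift, positive overall ratio signal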
#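 Assay system – HEK293 line stably carrying TRPC4beta and mu-opioid receptor · Doses – single dose · Detection – Fluo4 calcium-dye fluorescence, kinetic read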
# TRPC6 inh – blocks the mouse TRPC6 cation channel; Q61143; HEK293-TRPC6, membrane potential dye, ACh-evoked depolarization; active compounds read low; B-score at 10 µM; 310,000 compounds, 1.1% hits; AID 2553;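 active means B-score under library mean minus 3 SD, initial fluorescence not abnormally high, positive integrated signal ratio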;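 further: B-score derived from integrated fluorescence ratio over the kinetic read; more negative B-score means stronger inhibition of depolarization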
# Target sequence (Q61143 whole entry, looked up): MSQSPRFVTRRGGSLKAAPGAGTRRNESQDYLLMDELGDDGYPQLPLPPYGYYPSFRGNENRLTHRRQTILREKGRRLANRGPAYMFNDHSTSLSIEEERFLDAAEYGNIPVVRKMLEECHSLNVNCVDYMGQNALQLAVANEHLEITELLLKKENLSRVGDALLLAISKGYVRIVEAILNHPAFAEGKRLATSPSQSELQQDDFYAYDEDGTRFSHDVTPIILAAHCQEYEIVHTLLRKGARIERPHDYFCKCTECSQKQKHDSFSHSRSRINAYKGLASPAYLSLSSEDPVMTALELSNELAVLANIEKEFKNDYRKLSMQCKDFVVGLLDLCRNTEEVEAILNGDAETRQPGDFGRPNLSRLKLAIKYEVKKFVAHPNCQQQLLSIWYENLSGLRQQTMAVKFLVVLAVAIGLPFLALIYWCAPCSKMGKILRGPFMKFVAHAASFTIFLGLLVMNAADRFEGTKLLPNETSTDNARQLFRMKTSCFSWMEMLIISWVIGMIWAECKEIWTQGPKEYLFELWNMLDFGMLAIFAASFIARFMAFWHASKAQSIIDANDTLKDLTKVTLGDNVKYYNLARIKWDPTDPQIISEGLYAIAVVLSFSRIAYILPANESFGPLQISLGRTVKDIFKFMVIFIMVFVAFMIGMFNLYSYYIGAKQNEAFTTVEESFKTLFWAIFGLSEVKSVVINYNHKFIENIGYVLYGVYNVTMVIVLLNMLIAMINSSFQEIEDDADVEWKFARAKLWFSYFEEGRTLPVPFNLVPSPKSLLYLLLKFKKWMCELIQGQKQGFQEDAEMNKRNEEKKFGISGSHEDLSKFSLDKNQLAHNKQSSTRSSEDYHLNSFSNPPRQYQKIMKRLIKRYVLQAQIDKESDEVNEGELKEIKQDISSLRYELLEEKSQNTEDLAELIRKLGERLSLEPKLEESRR
# TRPC4 potent – TRPC4 (mouse) allosteric potentiation; 310,000 compounds, 0.42% hits; HEK293 TRPC4beta/mu-opioid, DAMGO EC20, Fluo-4 Ca2+ flux; active compounds read high; AID 2227; B-score at 10 µM;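 active means B-score of calcium response area above 5 SD of library B-scores, with initial fluorescence ratio within 5 SD of library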;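 further: B-score of integrated fluorescence ratio over time as area under calcium response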
# TRPC4 agonist – opens the mouse TRPC4 cation channel; Q9QUQ5; HEK293 TRPC4beta/mu-opioid, Fluo4 calcium fluorescence; active compounds read high; B-score at 10 µM; 310,000 compounds, 0.49% hits; AID 2237;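 active means B-score above 5 SD of library B-scores, and initial fluorescence ratio not above library mean plus 5 SD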;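 further: positive B-score marks a calcium rise read as TRPC4 activation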
#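 System: HEK293 cells stably co-expressing mouse TRPC4beta and mu-opioid receptor; Schedule: Fluo4 dye loading 45 min at room temperature, 110 s recording; Detection: Fluo4 fluorescence, kinetic; Evaluation: B-scored integrated calcium fluorescence ratio; Controls: buffer (low) and maximal DAMGO (high).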
# Platelet DG rel – platelet dense granule release activity; human platelet-rich plasma, SFLLRN dense granule ATP release, luminescence; 300,000 compounds, 0.22% hits; inhibition, %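 (compounds screened at 7.5 µM in platelet-rich plasma)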; AID 1663;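 active means mean replicate score, as percent of positive control, at or above 50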
# TRPC6 act – activators of mouse TRPC6 channel | HEK293-TRPC6 membrane potential dye fluorescence; active compounds read high | 310,000 compounds, 0.13% hits | B-score at 10 µM;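 active means B-score of the integrated fluorescence ratio above library mean plus 3 SD, and starting fluorescence ratio within library mean plus 5 SD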;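 further: higher score means more depolarization so channel activation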
# Numbers without * were called inactive; i = inactive; . = no result given.
SMILES,TRPC4 inh,TRPC6 inh,TRPC4 potent,TRPC4 agonist,Platelet DG rel,TRPC6 act
COc1ccc(NC2=Nc3cccc4cccc2c34)cc1OC,i,i,i,i,0,i
Cc1ccc(NC(=O)CSc2ncccn2)cc1S(=O)(=O)N1CCCCC1,i,i,i,i,-5,i
Cc1ccsc1/C=C1\SC(N2CC(C)OC(C)C2)=NC1=O (configuration not stated),i,i,i,i,-1,i
CN(C)c1ccc(C(=O)N2CCCC2)cc1,i,i,i,i,26,i
CCc1ccc(/C=N/NC(=O)c2nnn(-c3nonc3N)c2CN2CCOCC2)cc1,i,i,i,i,50*,i
Cc1ccccc1N(CC(=O)N/N=C/c1ccc(Cl)cc1)C(=O)c1ccccc1,i,i,i,i,1,i
CC(C)C1=CC2=CCC3C(C)(C(=O)O)CCCC3(C)C2CC1 (configuration not stated) (tested in a mixture with another compound),i,i,i,i,10,i
Cc1ccnc(SCc2cc(=O)c(OC(=O)c3ccc(S(=O)(=O)N(C)C)cc3)co2)n1,i,i,i,i,-8,i
CCOC(=O)C1(CCOc2ccccc2)CCN(Cc2cccn2-c2cccnc2)CC1,i,i,i,116*,-1,i
CC1CN(C(=S)Nc2ccc(SC(F)F)cc2)CC(C)O1 (configuration not stated),i,-6.5*,i,i,-2,i
CC1CCN(Cc2c(O)ccc3c(=O)c(-c4nc5ccccc5s4)c(N)oc23)CC1,i,i,i,i,2,i
O=C(Cn1nnc(-c2cccs2)n1)NCCc1ccccc1,i,i,i,i,-1,i
CCCCCCCC[n+]1cccc2c3ccccc3ccc21,-6*,i,i,i,23,i
Cc1sc(NC(=O)c2ccco2)c(C(c2ccc(F)cc2)N2CCN(C)CC2)c1C (configuration not stated),i,i,34*,i,-3,i
Cc1occc1C(=O)NNC(=S)NC(=O)COc1ccc(Cl)cc1Cl,i,i,i,87*,-4,i
O=C(NCc1ccccc1)C1=C[C@@H](c2ccc(Br)cc2)C[C@@H](OCc2ccc(CO)cc2)O1,i,i,i,i,1,i
Cc1nn(-c2ccc([N+](=O)[O-])cc2)c2c1C(c1ccc(OC(F)F)cc1)N1C(=N2)C(=O)Nc2ccccc21 (configuration not stated),i,i,i,i,-2,i
Cc1ccccc1Cn1ccc(NC(=O)c2cnn3cccnc23)n1,i,i,i,i,3,i
CCOc1cc(/C=N/NC(N)=O)cc(Br)c1OCC(=O)Nc1ccccc1C,i,i,i,i,98*,i
CCN1CCN(c2ncnc3sc(C)c(-c4ccccc4)c23)CC1,i,i,i,86*,-1,i
Cc1ccc2c(c1)C1CN(C)CCC1N2Sc1ccccc1[N+](=O)[O-] (configuration not stated),i,i,i,i,1,i
COc1cc(C(=O)NCC(c2cccs2)N(C)C)cc(Cl)c1OC(C)C (configuration not stated),i,i,i,63*,2,i
CCCCCn1c(=O)[nH]c2cc(C(=O)NCCN(CC)CC)ccc2c1=O,i,i,14*,i,1,i
O=C1CC2(CCN(S(=O)(=O)c3ccccc3)CC2)Oc2ccccc21,i,i,50*,i,4,i
COc1ccccc1N1CCN(c2ccc(-c3ccccc3)nn2)CC1,i,i,i,i,54*,i
SMILES,TRPC4 inh,TRPC6 inh,TRPC4 potent,TRPC4 agonist,Platelet DG rel,TRPC6 act
O=C(N1CCOCC1)N1CCc2ccccc21,i,i,i,i,-4,i
CN(C)S(=O)(=O)c1cccc(NC(=O)CSc2nnnn2-c2ccccc2)c1,i,i,i,i,50*,i
CCC(CC)c1nnc(NC(=O)C2CSC3(C)CCC(=O)N23)s1 (configuration not stated),i,i,i,i,-4,i
N/C(Cc1cccc2ccccc12)=N\OC(=O)c1cccs1,-6*,i,i,i,7,i
Cc1sc(NC(=O)c2ccco2)c(C(c2cccnc2)N2CCN(c3ccc(F)cc3)CC2)c1C (configuration not stated),i,i,i,i,1,i
Cc1nnc(Cl)c2nn(-c3ccccc3)c(C)c12,i,i,i,i,-12,i
O=C(NC1CCCCC1)c1ccc(Cn2cc(Cl)cn2)cc1,i,i,i,i,5,i
O=C(NCc1ccco1)c1ccc(-c2cccc(Cl)c2)o1,i,i,i,i,4,i
Cc1ccc(-c2nc(N/N=C/c3ccncc3)c3ccccc3n2)cc1,.,.,.,.,109*,.
COC(=O)c1ccc(N2CCN(C)CC2)c(NC(=O)c2cccs2)c1,i,i,i,142*,6,i
COCCn1c(SCc2cccc([N+](=O)[O-])c2)nc2ccccc2c1=O,-6*,i,i,i,1,i
C/C=C\C(=O)Nc1cccc(C2=NOC3(C2)C[C@H](C(N)=O)N(C(=O)[C@H]2CCC(=O)N2)C3)c1 (some centres not stated),i,i,i,i,3,i
Cc1ccc(N(C)C(=O)N2CCN(S(=O)(=O)c3ccc4ccccc4c3)CC2)cc1,i,i,i,i,11,i
O=C(CSc1nnc(-c2ccc(Cl)cc2Cl)n1C1CCCCC1)NC1CCS(=O)(=O)C1 (configuration not stated),-6*,i,i,i,-5,i
Nc1ccc2nc(SCc3ccccc3F)sc2c1,i,i,i,i,8,i
COc1ccc(N2CCN(C(=O)c3ccccc3F)CC2)c([N+](=O)[O-])c1,i,i,i,i,0,i
CN(C)C(CNC(=S)Nc1ccc(Cl)cc1)c1cccnc1 (configuration not stated),i,i,i,86*,-1,i
COc1ccccc1CN(C)CC(=O)NC1CCCc2ccccc21 (configuration not stated),i,i,i,i,-4,i
Cc1ccc(-n2cc(CNCCCn3ccnc3C)c(-c3ccc(F)cc3)n2)cc1,i,i,i,i,-3,i
